Results on 9 molecules are retold here after ChEMBL document CHEMBL1154282, “Identification of antiadipogenic constituents of the rhizomes of Anemarrhena asphodeloides” (J Nat Prod, 2009).

The IC50 is the concentration at which inhibition is half-maximal.

The test system of this test is 3T3-L1. Nature of the test: Antiadipogenic activity against mouse 3T3L1 cells assessed as inhibition of differentiation after 7 days by oil-red O staining. Type of test: functional, cell-based. Particulars: 3T3-L1, 168 h. The procedure, abridged:
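Mouse 3T3-L1 preadipocytes grown to confluence for 48 h, then induced (day 0) in DMEM with 10% FBS, insulin 5 µg/mL, 10 µM rosiglitazone, 1 µM dexamethasone; after 48 h switched to 10% FBS/DMEM + 5 µg/mL insulin, then 10% FBS/DMEM every other day. Compounds added day 0, refreshed every 2 days. Day 7: PBS wash, 10% formalin 10 min, Oil-red O 1 h RT, dye eluted in isopropanol, A500; IC50 derived.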
For the molecule `O=C1/C(=C/c2ccc(O)cc2)COc2cc(O)cc(O)c21`, the IC50 was over 100 µM.
With `Cc1c(O)cc2c(c1O)C(=O)/C(=C/c1ccc(O)cc1)CO2`, the IC50 is over 100 µM.
As for `C=C[C@H](/C=C\c1ccc(OC)cc1)c1ccc(O)cc1`, the figure is 45.9 µM; as for `COc1cc(O)ccc1C(=O)/C=C/c1ccc(O)cc1`, 41.8 µM; as for `O=C(C#Cc1ccc(O)cc1)c1ccc(O)cc1` [ANEMARCHALCONYN], 5.3 µM.
Turning to `COc1ccc(CCCc2ccc(O)cc2)c(O)c1` [BROUSSONIN A], the 50% inhibitory concentration (IC50) was determined as 74.5 µM.
Consider `O=C(/C=C/c1ccc(O)cc1)c1ccc(O)cc1O` [ISOLIQUIRITIGENIN], for which the IC50 stood at 96.4 µM.
For `C=C[C@H](/C=C\c1ccc(O)cc1)c1ccc(O)cc1` [NYASOL], the half-maximal inhibitory concentration (IC50) was over 100 µM.
As for `Oc1ccc(/C=C/c2cc(O)cc(O)c2)cc1` [RESVERATROL], the IC50 was 31.4 µM.
